Experimental data published in publication PMC7941214 (Journal of medicinal chemistry, 2019).
Several values for one entry are separate records, joined by “and”; a condition that tells them apart may be missing. Identical values can stand only once.

How the values were obtained:
E. faecium ATCC 700221 = assay: Broth microdilution MIC/MBC, E. faecium; format: cell-based, Enterococcus faecium; details: for MBC E. faecium ATCC 700221: value in parentheses; for MIC E. faecium ATCC 700221: value before the parentheses, two values = two repeats
Method in brief: (§1)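 CLSI broth microdilution in cation-adjusted Mueller–Hinton broth. Log-phase cultures were diluted to 7.5 × 10^5 CFU/mL, then mixed 1:1 with 2-fold serial dilutions of gold complexes from DMSO or water stocks, in triplicate, and held 37 °C, 18 h, static. MIC: lowest concentration giving >90% inhibition by OD600 against medium-only and bacteria-only wells. […] E. coli ATCC 25922 quality control was checked each run with ciprofloxacin and […].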

Log P determination = details: n-octanol/water, Au by FAAS
E. cloacae NCTC 13405 = assay: Broth microdilution MIC/MBC, E. cloacae; format: cell-based, Enterobacter cloacae; details: for MIC E. cloacae NCTC 13405: value before the parentheses, two values = two repeats; for MBC E. cloacae NCTC 13405: value in parentheses
Method in brief: as §1

A. baumannii NCTC 13420 = assay: Broth microdilution MIC/MBC, A. baumannii; format: cell-based, Acinetobacter baumannii; details: for MIC A. baumannii NCTC 13420: value before the parentheses, two values = two repeats; for MBC A. baumannii NCTC 13420: value in parentheses
P. aeruginosa NCTC 13437 = assay: Broth microdilution MIC/MBC, P. aeruginosa; format: cell-based, Pseudomonas aeruginosa; details: for MIC P. aeruginosa NCTC 13437: value before the parentheses, two values = two repeats; for MBC P. aeruginosa NCTC 13437: value in parentheses
Method in brief: as §1

S. aureus JE2 (USA300) = assay: Broth microdilution MIC/MBC, S. aureus; format: cell-based, Staphylococcus aureus; details: for MBC S. aureus JE2 (USA300): value in parentheses; for MIC S. aureus JE2 (USA300): value before the parentheses, two values = two repeats
Method in brief: as §1

E. coli ATCC 25922 = assay: Broth microdilution MIC/MBC, E. coli; format: cell-based, Escherichia coli; details: for MIC E. coli ATCC 25922: value before the parentheses, two values = two repeats; for MBC E. coli ATCC 25922: value in parentheses
Method in brief: as §1

[1] = tested on: K. pneumoniae ATCC 700603; assay: Broth microdilution MIC/MBC, K. pneumoniae; format: cell-based, Klebsiella pneumoniae; details: for MIC K. pneumoniae ATCC 700603: value before the parentheses, two values = two repeats; for MBC K. pneumoniae ATCC 700603: value in parentheses
Method in brief: as §1

SMILES | MBC E. faecium ATCC 700221 (E. faecium ATCC 700221) | log P (Log P determination) | MIC E. cloacae NCTC 13405 (E. cloacae NCTC 13405) | MBC E. cloacae NCTC 13405 (E. cloacae NCTC 13405) | MIC A. baumannii NCTC 13420 (A. baumannii NCTC 13420) | MBC A. baumannii NCTC 13420 (A. baumannii NCTC 13420) | MIC P. aeruginosa NCTC 13437 (P. aeruginosa NCTC 13437) | MBC P. aeruginosa NCTC 13437 (P. aeruginosa NCTC 13437) | MBC S. aureus JE2 (USA300) (S. aureus JE2 (USA300)) | MIC E. coli ATCC 25922 (E. coli ATCC 25922) | MBC E. coli ATCC 25922 (E. coli ATCC 25922) | MIC K. pneumoniae ATCC 700603 [1] | MIC E. faecium ATCC 700221 (E. faecium ATCC 700221) | MIC S. aureus (S. aureus JE2 (USA300)) | MIC S. aureus JE2 (USA300) (S. aureus JE2 (USA300)) | MBC K. pneumoniae ATCC 700603 [1] | fold enhancement of activity over auranofin, S. aureus (S. aureus JE2 (USA300); vs auranofin) | fold enhancement of activity over auranofin, E. coli (E. coli ATCC 25922; vs auranofin)
CC[PH](CC)(CC)[Au][S]C1OC(CO)C(OC2OC(CO)C(O)C(O)C2O)C(O)C1O (centres unmarked) [Compound 14] | 0.4 µM | −1.69 | 190 µM | 190 µM | 24 µM | 24 µM | 381 µM | 381 µM | 0.09 µM | 12 µM | 12 µM | >381 µM |  |  |  |  |  | 
CC[P+](CC)(CC)[Au-][S]CC(F)(F)F [Compound 23, (2,2,2-Trifluoroethanethiolato)(triethylphosphine) Gold(I)] | 1 µM | 2.08 | 37 µM | 149 µM | 37 µM and 74 µM | 149 µM | 149 µM | 149 µM | 0.1 µM | 74 µM | 74 µM | 149 µM | 0.6 µM | in the nanomolar range | 0.009 µM | 149 µM |  | 
FC(F)(F)c1ccc(P(c2ccc(C(F)(F)F)cc2)c2ccc(C(F)(F)F)cc2)cc1.[Cl][Au] [Compound 30, (Tris(4-trifluoromethylphenyl)phosphine)gold Chloride] |  | >3.94 | >366 µM |  | >366 µM |  | >366 µM |  | 11 µM | >366 µM |  | >366 µM | >366 µM |  |  |  |  | 
COc1ccc([P+]([Au-][S][C@@H]2OC(COC(C)=O)[C@@H](OC(C)=O)[C@H](OC(C)=O)C2OC(C)=O)(c2ccc(OC)cc2)c2ccc(OC)cc2)cc1 (stereo partly drawn) [Compound 34, (2,3,4,6-Tetra-O-acetyl-1-thio-β-D-glucopyranosato)(tris(4-methoxyphenyl)phosphine) Gold(I)] | 4 µM | >3.03 | >281 µM |  | >281 µM |  | >281 µM |  | 2 µM | >281 µM |  | >281 µM | 2 µM and 4 µM |  | 1 µM |  |  | 
COc1ccc([P+]([Au-][Cl])(c2ccc(OC)cc2)c2ccc(OC)cc2)cc1 [Compound 28, (Tris(4-methoxyphenyl)phosphine)gold Chloride] | 3 µM | >4.09 | >438 µM |  | >438 µM |  | >438 µM |  | 3 µM | >438 µM |  | >438 µM | 3 µM |  | 2 µM |  |  | 
CC[PH](CC)(CC)[Au][S]C1OC(CO)C(O)C(O)C1O [Compound 11, (1-Thio-D-mannopyranosato)(triethylphosphine) Gold(I)] | 0.5 µM | −0.59 | 125 µM | 251 µM | 31 µM | 63 µM | 502 µM | 502 µM | 0.1 µM | 16 µM | 16 µM | 502 µM | 0.1 µM and 0.06 µM |  |  | 502 µM |  | 
CC(=O)NC1C([S][Au][PH](C)(C)C)OC(CO)C(O)C1O [Compound 39, (2-Acetamido-2-deoxy-1-thio-β-D-glucopyranosato)-(trimethylphosphine) Gold(I)] | 0.5 µM | −2.03 | 8 µM and 16 µM | 16 µM | 16 µM and 8 µM | 16 µM | >503 µM |  | 0.5 µM |  | 31 µM | 31 µM |  |  | 0.5 µM | 126 µM |  | 
CC[PH](CC)(CC)[Au][S]c1ccccc1 [Compound 15, (Benzenethiolato)(triethylphosphine) Gold(I)] | 1 µM | 2.20 | 75 µM | 603 µM |  | > 603 µM | 302 µM | 302 µM | 0.6 µM | 151 µM | 151 µM | >603 µM | 0.6 µM |  | 0.02 µM |  |  | 
CC[P+](CC)(CC)[Au-][S][C@@H]1OC(CO)[C@@H](O)[C@H](O)C1NC(C)=O (stereo partly drawn) [Compound 12, (2-Acetamido-2-deoxy-1-thio-β-D-glucopyranosato)-(triethylphosphine) Gold(I)] | 0.5 µM | −0.89 | 116 µM | 232 µM | 15 µM and 29 µM | 116 µM | 464 µM | 464 µM | 0.05 µM | 7 µM and 4 µM | 7 µM | 464 µM | 0.05 µM and 0.1 µM |  | 0.02 µM | 464 µM | 2–3 | 2–3
CC(=O)OCC1O[C@@H]([S][Au-][P+](c2ccccc2)(c2ccccc2)c2ccccc2)C(OC(C)=O)[C@@H](OC(C)=O)[C@@H]1OC(C)=O (stereo partly drawn) [Compound 33, (2,3,4,6-Tetra-O-acetyl-1-thio-β-D-glucopyranosato)-(triphenylphosphine) Gold(I)] | 5 µM | >3.87 | >311 µM |  | >311 µM |  | >311 µM |  | 2 µM | >311 µM |  | >311 µM | 5 µM |  | 1 µM and 2 µM |  |  | 
CC(=O)OCC1O[C@@H]([S][Au-][P+](c2ccc(F)cc2)(c2ccc(F)cc2)c2ccc(F)cc2)C(OC(C)=O)[C@@H](OC(C)=O)[C@@H]1OC(C)=O (stereo partly drawn) [Compound 35, (2,3,4,6-Tetra-O-acety/-1-thio-β-D-glucopyranosato)(tris(4-fluorophenyl)phosphine) Gold(I)] | 5 µM | >3.04 | >292 µM |  | >292 µM |  | >292 µM |  | 2 µM | >292 µM |  | >292 µM |  |  | 1 µM |  |  | 
